This sample holds only a part of the variants without activity.
B1: tRNA (parent)
chain: GUUCCGUUGGCGUAAUGGUAACGCGUCUCCCUCCUAAGGAGAAGACUGCGGGUUCGAGUCCCGUACGGAACG

Variants of: B1
Assay: yeast fitness relative to wild type (ratio to wild type); higher = fitter; tRNA-Arg(CCU), competitive growth, 37 C, YPD
How it was run: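 Genotype frequency changes were the basis for Darwinian fitness relative to wild type. The frequencies came from 100-nucleotide paired-end sequencing of gene amplicons from the start population and each end population of pooled yeast strains with tRNA-Arg(CCU) gene variants at the native locus. Competition ran in YPD at 37°C for 24 hours in six replicates, genotypes needed ≥ 100 starting reads, and estimates < 0.5 were set to 0.5.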

Variant | yeast fitness
GUUCCGUUGGCGUAAUGGUAACGCGUCUCCGGCCUAAGGAGAAGACUGCGGGUUAGAGUCCGGUUCGGAACG [C31G U32G C55A C62G A65U] | 0.688
GUUCCGUUGGCGUAAUGGUAACGCGUCUCCUUCCUACGGAGAUGACUGCCGGUUCGAGUCCCGUACGGUACG [C31U A37C A43U G50C A69U] | ≤ 0.5
GUUCCGUUGGCGUAAUGGUAACGCGUCUCCUUCCUUAGGAGACGACUGCGGGUUGGAGUCCCGUACGGAACG [C31U A36U A43C C55G] | ≤ 0.5
GUUCCGUUGGCGUAAUGGUAACGCGUCUCCGCCCUAAGCAGAAGACUGCGGGUUCGAGUCCCGUACGGAACG [C31G U32C G39C] | 0.507
GUUCCGUUGGCGUAAUGGUAACGCGUCUCCUUCCUAAGGAGGAGACUGCGGGUUCGAGUCCUGUACGGAACG [C31U A42G C62U] | 0.583
GUUCCGUUGGCGUAAUGGUAACGCGUCUCCGUCCUAAGGAGAAGACUGCGGGUUCGACUCCCGUACCGAACG [C31G G58C G67C] | 0.533
GUUCCGUUGGCGUAAUGGUAACGCGUCUCCUUCCUACGGAGAAGACUGCGGGUUCGAGUCCCGAACGGAACG [C31U A37C U64A] | ≤ 0.5
GUUCCGUUGGCGUAAUGGUAACGCGUCUCCUUCCUAGGGAGAAGCCUGCGGGUUCGAGUCCGGUACGGAACG [C31U A37G A45C C62G] | 0.593
GUUCCGUUGGCGUAAUGGUAACGCGUCUCCUUCCUAAGGGGAAGACUGCGGGUUCGAGUCCCGUACGGAUCG [C31U A40G A70U] | 0.55
GUUCCGUUGGCGUAAUGGUAACGCGUCUCCUUCCUAAGGGGAAGAGUGCGGGUUCGAGUCCCGUGCGGAACG [C31U A40G C46G A65G] | ≤ 0.5
GUUCCGUUGGCGUAAUGGUAACGCGUCUCCGUCCAAAGGAGAAGACUGCGGGUUCGAGUCCCGUACGGAACG [C31G U35A] | 0.659
GUUCCGUUGGCGUAAUGGUAACGCGUCUCCUUCCUAGGGAGAAGCCUGCGGGUUCGAGUCCCGUACGGACCG [C31U A37G A45C A70C] | ≤ 0.5
GUUCCGUUGGCGUAAUGGUAACGCGUCUCCGACCUAAGGAGAAGACUGCGGGUUCCAGUCCCGUACGGAACG [C31G U32A G56C] | 0.6
GUUCCGUUGGCGUAAUGGUAACGCGUCUCCGUCCUAAGGAGAAGACUGCGGGUUCGAGUCCCGAACGGCACG [C31G U64A A69C] | ≤ 0.5
GUUCCGUUGGCGUAAUGGUAACGCGUCUCCGUCCUAAGGAGAAGACUGCGGGUUCGAGUCCCCUACGGAACG [C31G G63C] | 0.614
GUUCCGUUGGCGUAAUGGUAACGCGUCUCCUUCCUAAGGCGAAGAGUGCGGGUUCGAGUCCCGUACGGAACG [C31U A40C C46G] | 0.744
GUUCCGUUGGCGUAAUGGUAACGCGUCUCCGUCCUAAGGAGAAGACUGCGGGUUCGAGUCCCGCACGGAACG [C31G U64C] | 0.777
GUUCCGUUGGCGUAAUGGUAACGCGUCUCCGUCCUAAGGAGAAGACUGCGGGUUCGAGUCCCGGACGGAACG [C31G U64G] | 0.714
GUUCCGUUGGCGUAAUGGUAACGCGUCUCCGUCCUAAGGAGAAGACUGCGGGUCCGAGUCCCGUACGGAACG [C31G U54C] | 0.798

Variant | yeast fitness
GUUCCGUUGGCGUAAUGGUAACGCGUCUCCGUCCUAAGGAGAAGACUGCGGCUUCGUGUCCCGUACGGAACG [C31G G52C A57U] | 0.599
GUUCCGUUGGCGUAAUGGUAACGCGUCUCCUUCCUAAGGGGAAGACUGCGGGUCCGAGUCCCGUACGGAUCG [C31U A40G U54C A70U] | 0.527
GUUCCGUUGGCGUAAUGGUAACGCGUCUCCUUCCUAAGGCGAAGACUGCGGGUUCAUGUCCCGUACGGAACG [C31U A40C G56A A57U] | ≤ 0.5
GUUCCGUUGGCGUAAUGGUAACGCGUCUCCGUCCUAAGGAGAAGACGGGGGGUUCGAGUUCGGUACGGAACG [C31G U47G C49G C60U C62G] | ≤ 0.5
GUUCCGUUGGCGUAAUGGUAACGCGUCUCCUUCCUAGGGAGAAGACUGCGGGUUCGAGUCCGGUACGGAACG [C31U A37G C62G] | 0.517
GUUCCGUUGGCGUAAUGGUAACGCGUCUCCUUCCUAGGGAGAAGACUGCGGGUACGAGUCCCGUACGGAACG [C31U A37G U54A] | ≤ 0.5
GUUCCGUUGGCGUAAUGGUAACGCGUCUCCUUCCUAAGGAGCAGACUGCGGGUUCGAGUCCCGUACAGAACG [C31U A42C G67A] | 0.628
GUUCCGUUGGCGUAAUGGUAACGCGUCUCCGACCUAAGGAGAAGACUGCGGGGUCGAGUCCCGUACGGAACG [C31G U32A U53G] | 0.646
GUUCCGUUGGCGUAAUGGUAACGCGUCUCCUUCCUAAGGCGAAGACUGCGGGUUCGAGUCCCGUCCGGAACG [C31U A40C A65C] | 0.817
GUUCCGUUGGCGUAAUGGUAACGCGUCUCCGUCCAAAGGAGAAGACUGCGGGUUCGAGUCCCGUUCGGAACG [C31G U35A A65U] | 0.622
GUUCCGUUGGCGUAAUGGUAACGCGUCUCCGUCCUAAGGAGAAGACUGCGGGUUCCAGUCACGUACGGAACG [C31G G56C C61A] | ≤ 0.5
GUUCCGUUGGCGUAAUGGUAACGCGUCUCCGUCCUAAGGAGAAGACAGCGGGUUCGAGUCCCGUACGGAACG [C31G U47A] | 0.847
GUUCCGUUGGCGUAAUGGUAACGCGUCUCCUUCCUUAGGAGAAGACUGCGAGUUCGAGUCCCGUACGGAUCG [C31U A36U G51A A70U] | 0.693
GUUCCGUUGGCGUAAUGGUAACGCGUCUCCUUCCUAAGGAGCAAUCUGCGGGUUCGAGUCCCGUACGGAACG [C31U A42C G44A A45U] | 0.55
GUUCCGUUGGCGUAAUGGUAACGCGUCUCCUUCCUAAGGUGAAGACUGCGGGUUCGAGCCCCGUACGGAUCG [C31U A40U U59C A70U] | ≤ 0.5
GUUCCGUUGGCGUAAUGGUAACGCGUCUCCUUCCUAAGGAGGAGACUGCAGGUUCGAGUCCCGUACGGAACG [C31U A42G G50A] | 0.629
GUUCCGUUGGCGUAAUGGUAACGCGUCUCCGUCCUAAGGAGAAGACUGCGGGUUCAAGCCCCGUCCGGAGCG [C31G G56A U59C A65C A70G] | ≤ 0.5
GUUCCGUUGGCGUAAUGGUAACGCGUCUCCUUCCUGAGGAGAAGUCUGCGGGUUCGAGUCCCGUACGGAACG [C31U A36G A45U] | 0.593

Reference: the RNAGym collection of RNA variant scans (doi:10.1126/science.aae0568)
